This is an account of results in ChEMBL document CHEMBL1149827, “Dichapetalin-type triterpenoids and lignans from the aerial parts of Phyllanthus acutissima” (J Nat Prod, 2008).

In brackets after ≈: the same amount, converted by molar mass.

Experiment [1] has as its system P388. The experiment can be described thus: Cytotoxicity against mouse P388 cells after 72 hrs by sulforhodamine B assay. Particulars: P388, 72 h, read-out: ED50 (the source's name). In kind it is functional. In a few lines:
(§1)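 SRB assay. Samples from […] DMSO stock, final DMSO 0.5%, triplicate, 72 h at 37 °C, 5% CO2. Media: P-388 Fisher's + 5% BCS; KB DMEM + 10% BCS; Col-2, ASK MEM + 10% FBS; MCF-7, Lu-1 MEM + 5% BCS. TCA-fixed, 0.4% SRB stain, dye solubilized in 10 mM trizma base, A515 read. ED50 reported.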
(In general: The SRB assay estimates cell density from bound dye.)

Experiment [2] concerns Human immunodeficiency virus 1. The experiment in a line: Selectivity index, ratio of IC50 for deltaTat/Rev deffective HIV1 in 1A2 cells to EC50 for deltaTat/Rev deffective HIV1 in 1A2 cells. The experiment is classed as functional. A digest of the protocol: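 Ratio of the XTT IC50 in uninfected 1A2 cells to the syncytium-reduction EC50 against ∆Tat/RevMC99 virus in 1A2 cells.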

Experiment [3] deals with MCF7. The experiment in a line: Cytotoxicity against human MCF7 cells after 72 hrs by sulforhodamine B assay. The experiment is classed as functional. Conditions: MCF7, 72 h, read-out: ED50 (the source's name). A digest of the protocol:
as §1

Experiment [4] deals with Lu1. The experiment can be described thus: Cytotoxicity against human Lu1 cells after 72 hrs by sulforhodamine B assay. In kind it is functional. Particulars: Lu1, 72 h, read-out: ED50 (the source's name). A digest of the protocol:
as §1

Experiment [5] deals with Human immunodeficiency virus 1. The experiment in a line: Antiviral activity against deltaTat/Rev deffective HIV1 in 1A2 cells assessed as inhibition of metabolic activity in uninfected cells. In kind it is functional. Particulars: Human immunodeficiency virus 1, 1A2. A digest of the protocol: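 Uninfected 1A2 cells (same batch), run in parallel with the syncytium assay, with medium in place of virus. Serial dilutions in duplicate wells, 3 days. XTT–phenazine methosulfate added; formazan read at A450 with A650 reference. IC50 is the dose inhibiting 50% of metabolic activity.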

The test system of experiment [6] is Human immunodeficiency virus 1. The experiment in a line: Antiviral activity against deltaTat/Rev deffective HIV1 in 1A2 cells assessed as reduction of syncytium formation. In kind it is functional, organism-based. Conditions: Human immunodeficiency virus 1, 1A2. In a few lines: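 1A2 cells seeded, then compound added as 2-fold serial dilutions in triplicate. After 1 h preincubation, ∆Tat/RevMC99 virus added. Virus, cell and cytotoxicity control wells; AZT positive control. EC50 is the concentration reducing syncytium formation by 50%.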

Experiment [7] concerns KB. The experiment can be described thus: Cytotoxicity against human KB cells after 72 hrs by sulforhodamine B assay. The experiment is classed as functional. Conditions: read-out: ED50 (the source's name). A digest of the protocol: as §1
Experiment [8] in a line: Cytotoxicity against rat ASK cells after 72 hrs by sulforhodamine B assay. In kind it is functional. Conditions: read-out: ED50 (the source's name). In a few lines: as §1
In experiment [9] the test system is Col2. The experiment can be described thus: Cytotoxicity against human Col2 cells after 72 hrs by sulforhodamine B assay. The experiment is classed as functional. Particulars: Col2, 72 h, read-out: ED50 (the source's name). A digest of the protocol:
as §1

The target in experiment [10] is Human immunodeficiency virus type 1 reverse transcriptase (Human immunodeficiency virus 1) (UniProt Q72547). The experiment in a line: Inhibition of HIV1 reverse transcriptase at 200 ug/ml. A digest of the protocol: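 Tannin-free samples at final 200 µg/mL in 10% DMSO added to the reaction mix before HIV-1 RT. Control with 10% DMSO only; nevirapine (2 µg/mL) positive control. Duplicate wells averaged, % RT inhibition calculated.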

Experiment [11] has as its system L1210. The experiment in a line: Cytotoxicity against mouse L1210 cells. The experiment is classed as functional.

For `CO[C@@]1(C)CO[C@@]2(C=C([C@@H]3CC[C@]45C[C@]34CC[C@@H]3[C@@]4(C)CC=C6C[C@@H](c7ccccc7)OC[C@]6(C)[C@@H]4C[C@@H](O)[C@]35C)C(=O)O2)C1`, the EC50 in experiment [1] is 0.4 µg/mL (≈ 0.651 µM); in [3], above 5 µg/mL; in [4], above 5 µg/mL; in experiment [6] it was 72.9 µg/mL (≈ 119 µM); in [7] it was above 5 µg/mL; in [8], above 5 µg/mL. The EC50 in [9] was above 5 µg/mL. In addition, the “Ratio IC50/EC50” value in experiment [2] was above 1.7. Further, in [5], the IC50 (in general, the concentration that gives 50% inhibition) was above 125 µg/mL. Moreover, the inhibition – broadly, the drop in the measured response relative to a control, in per cent – in experiment [10] worked out at 65.9%.
Take `O=C1OCc2cc3cc4c(cc3c(-c3ccc5c(c3)OCO5)c21)OCO4` [TAIWANIN C]: the EC50 in experiment [1] was above 5 µg/mL; in [3] it was above 5 µg/mL; in experiment [4] it was above 5 µg/mL; in [6], above 125 µg/mL; in experiment [7] it was above 5 µg/mL; in [8], above 5 µg/mL. Besides, the EC50 in [9] was above 5 µg/mL. Moreover, the IC50 in [5] was above 125 µg/mL. Besides, the inhibition in experiment [10] was determined as 88.2%.
`O=C1OC[C@@H](Cc2ccc3c(c2)OCO3)/C1=C\c1ccc2c(c1)OCO2` [ISOGADIAN]: the EC50 in [1] was above 5 µg/mL; in experiment [3], above 5 µg/mL; in experiment [4], above 5 µg/mL; in experiment [6], 34.6 µg/mL (≈ 98.2 µM); in experiment [7], above 5 µg/mL; in experiment [8] it was above 5 µg/mL. In [9], the EC50 is above 5 µg/mL. The “Ratio IC50/EC50” value in experiment [2] was above 3.6. Moreover, the IC50 in experiment [5] was above 125 µg/mL. In experiment [10], the inhibition was determined as 39.7%.
As for `Cc1c2ccncc2c(C)c2c1[nH]c1ccccc12` [ELLIPTECINE], the EC50 in experiment [1] was determined as 0.2 µg/mL (≈ 0.812 µM); in [3], 0.4 µg/mL (≈ 1.62 µM); in experiment [4] it was 0.2 µg/mL (≈ 0.812 µM); in [7] it was 0.7 µg/mL (≈ 2.84 µM); in experiment [8], 0.2 µg/mL (≈ 0.812 µM); in experiment [9] it was 0.5 µg/mL (≈ 2.03 µM).
For `COc1cc(/C=C2/C(=O)OC[C@H]2Cc2ccc(O)c(OC)c2)ccc1O` [ACUTISSIMALIGNAN B], the EC50 in experiment [1] was above 5 µg/mL; in [3] it was above 5 µg/mL; in experiment [4] it was above 5 µg/mL; in experiment [6] it was 9.9 µg/mL (≈ 27.8 µM); in experiment [7], above 5 µg/mL; in experiment [8] it was above 5 µg/mL. For the same molecule, in [9], the EC50 is above 5 µg/mL. The “Ratio IC50/EC50” value in [2] amounted to 4.9. Besides, the IC50 in experiment [5] is 48.2 µg/mL (≈ 135 µM). Moreover, the inhibition in [10] is 45.4%.
For the molecule `COc1cc2c(=O)oc3c(OC)c(O)cc4c(=O)oc(c1OC)c2c34`, the EC50 in [1], in experiment [3], in experiment [4], in experiment [7], in experiment [8] and in experiment [9] was above 5 µg/mL throughout.
`C/C(=C\[C@H]1C[C@@H]([C@@H]2CC[C@]34C[C@]23C=C[C@@H]2[C@@]3(C)CC=C5C[C@@H](c6ccccc6)OC[C@]5(C)[C@@H]3C[C@@H](O)[C@]24C)C(=O)O1)CO` [DICHAPETALIN A]: the EC90 (in general, the concentration at which the effect reaches the 90% level) in experiment [11] was below 0.0001 µg/mL.
Take `COc1cc2c(O[C@@H]3OC[C@H](O)[C@H](O)[C@H]3O)c3c(c(-c4ccc5c(c4)OCO5)c2cc1OC)C(=O)OC3` [ACUTISSIMALIGNAN A]: the EC50 is 0.02 µg/mL (≈ 0.039 µM) in experiment [1]; 0.22 µg/mL (≈ 0.429 µM) in experiment [3]; 0.14 µg/mL (≈ 0.273 µM) in experiment [4]; below 3.9 µg/mL in experiment [6]; 0.59 µg/mL (≈ 1.15 µM) in experiment [7]; 2.3 µg/mL (≈ 4.49 µM) in experiment [8]. Moreover, the EC50 in [9] was 0.25 µg/mL (≈ 0.488 µM). The “Ratio IC50/EC50” value in experiment [2] was above 3.1. The IC50 in experiment [5] was 12.3 µg/mL (≈ 24 µM). The inhibition in experiment [10] amounted to 10.7%.
Turning to `COc1c(O)cc2c(=O)oc3c(O)c(O[C@@H]4O[C@@H](C)[C@H](O)[C@@H](O)[C@H]4O)cc4c(=O)oc1c2c34`, the EC50 in experiment [1] is above 5 µg/mL; in experiment [3] it was above 5 µg/mL; in [4], above 5 µg/mL; in experiment [6], above 125 µg/mL; in experiment [7], above 5 µg/mL; in experiment [8], above 5 µg/mL. In experiment [9], the EC50 was above 5 µg/mL. In addition, the half-inhibitory concentration (IC50) in experiment [5] is above 125 µg/mL. Besides, the inhibition in [10] is -9.2%.
With `CO[C@@]1(C)CO[C@@]2(C1)OC(=O)[C@H]([C@@H]1CC[C@]34C[C@]13CC[C@@H]1[C@@]3(C)CC=C5C[C@@H](c6ccc7c(c6)OCO7)OC[C@]5(C)[C@@H]3C[C@@H](O)[C@]14C)[C@H]2O`, the EC50 in [1] was 0.005 µg/mL (≈ 0.00739 µM); in experiment [3], 1.1 µg/mL (≈ 1.63 µM); in experiment [4], 3.1 µg/mL (≈ 4.58 µM); in [6] it was below 3.9 µg/mL; in [7] it was above 5 µg/mL; in experiment [8], above 5 µg/mL. Besides, the EC50 in experiment [9] came to 4.8 µg/mL (≈ 7.09 µM). The “Ratio IC50/EC50” value in experiment [2] is recorded as above 8.1. The IC50 in experiment [5] turned out to be 31.6 µg/mL (≈ 46.7 µM). The inhibition in experiment [10] was -0.5%.
In the case of `CO[C@@]1(C)CO[C@@]2(C=C([C@@H]3CC[C@]45C[C@]34CC[C@@H]3[C@@]4(C)CC=C6C[C@@H](c7ccc8c(c7)OCO8)OC[C@]6(C)[C@@H]4C[C@@H](O)[C@]35C)C(=O)O2)C1`, the EC50 was 0.5 µg/mL (≈ 0.759 µM) in [1]; above 5 µg/mL in experiment [3]; above 5 µg/mL in experiment [4]; 86.1 µg/mL (≈ 131 µM) in [6]; above 5 µg/mL in experiment [7]; above 5 µg/mL in experiment [8]. In experiment [9], the EC50 is above 5 µg/mL. The “Ratio IC50/EC50” value in [2] is listed as above 1.5. The IC50 in experiment [5] is above 125 µg/mL. Further, the inhibition in experiment [10] turned out to be 55.5%.
On to `COc1c(OC(C)=O)cc2c(=O)oc3c(O)c(O[C@@H]4O[C@@H](C)[C@H](OC(C)=O)[C@@H](OC(C)=O)[C@H]4OC(C)=O)cc4c(=O)oc1c2c34`, for which the EC50 in experiment [1] is above 5 µg/mL; in [3] it was above 5 µg/mL; in experiment [4], above 5 µg/mL; in [6] it was 15.7 µg/mL (≈ 24.9 µM); in [7] it was above 5 µg/mL; in experiment [8], above 5 µg/mL. Besides, the EC50 in [9] is above 5 µg/mL. Besides, in [2], the “Ratio IC50/EC50” value was 1.6. For the same molecule, the IC50 in [5] amounted to 24.9 µg/mL (≈ 39.5 µM). Further, the inhibition in [10] worked out at 51%.
